Experimental data gathered from unrelated publications.
In brackets after ≈: the same amount, converted by molar mass.
Organism: Micrococcus luteus

O=C(O)c1cn(C2CC2)c2cc(N3CCNCC3)c(F)cc2c1=O  inhibition zone (microbial growth, disc diffusion; 100 µg/mL, 24 h): 25 mm
O=C1NN=C(N=Cc2ccccc2O)C1=NNn1c(-c2ccccc2)nc2ccccc2c1=O  MIC (microbial growth, broth dilution; 24 h): 55.4 µM
CN[C@H](CC(C)C)C(=O)N[C@H]1C(=O)N[C@@H](CC(N)=O)C(=O)N[C@H]2C(=O)N[C@H]3C(=O)N[C@H](C(=O)N[C@H](C(=O)O)c4cc(O)cc(O)c4-c4cc3ccc4O)[C@H](O)c3ccc(c(Cl)c3)Oc3cc2cc(c3O[C@@H]2O[C@H](CO)[C@@H](O)[C@H](O)[C@H]2O[C@H]2C[C@](C)(N)[C@H](O)[C@H](C)O2)Oc2ccc(cc2Cl)[C@H]1O  MIC (microbial growth, broth dilution; ML01): 0.13 µg/mL
O=C(O)CN1C(=O)/C(=C/c2ccc(-c3ccc(N(c4ccccc4)c4ccccc4)cc3)c3ccccc23)SC1=S  MBC (microbial killing, broth dilution; ATCC10240): 62.5 µg/mL (≈ 109 µM)
CC1(C)S[C@@H]2[C@H](NC(=O)[C@H](N)c3ccccc3)C(=O)N2[C@H]1C(=O)O  inhibition (microbial growth, agar dilution; ATCC10240; 26.93 µM): 100%
O=C1NN=C(N=Cc2ccc(O)c(O)c2)C1=NNn1c(-c2ccccc2)nc2ccccc2c1=O  MIC (microbial growth, broth dilution; 24 h): 53.5 µM
CN[C@H](CC(C)C)C(=O)N[C@H]1C(=O)N[C@@H](CC(N)=O)C(=O)N[C@H]2C(=O)N[C@H]3C(=O)N[C@H](C(=O)N[C@H](C(=O)O)c4cc(O)cc(O)c4-c4cc3ccc4O)[C@H](O)c3ccc(c(Cl)c3)Oc3cc2cc(c3O[C@@H]2O[C@H](CO)[C@@H](O)[C@H](O)[C@H]2O[C@H]2C[C@](C)(N)[C@H](O)[C@H](C)O2)Oc2ccc(cc2Cl)[C@H]1O  MIC (microbial growth, broth dilution; ATCC10240): 0.12 µg/mL
CC1=NN(CNc2c(O)c(S(=O)(=O)O)cc3ccccc23)C(=O)C1=NNn1c(-c2ccccc2)nc2ccccc2c1=O  MIC (microbial growth, broth dilution; 24 h): 83.7 µM
C/C=C(\C)c1cc(O)c(C)c(OC(=O)c2c(C)c(Cl)c(O)c(Cl)c2O)c1  MIC (microbial growth, broth dilution; ML01): 4 µg/mL
